Assay results from different studies.
Compare with care: the assays were run in different laboratories.
Observed: cell growth or viability

SMILES	cell line	test	setting	endpoint	result
CNC(=O)c1cc(Oc2ccc(NC(=O)Nc3ccc(Cl)c(C(F)(F)F)c3)cc2)ccn1	PLC-PRF-5	imaging	72 h	IC50	4.08 µM
Cc1nc(Nc2ncc(C(=O)Nc3c(C)cccc3Cl)s2)cc(N2CC[C@H](O)C2)n1	SUP-B15	ATP luminescence	10 µM, 72 h	inhibition	66%
Cc1cc(Cn2ccnc2)nn1C	SH-SY5Y	MTT	24 h	IC50	487 µM
C[C@H](Nc1ccc2c(c1)OCCn1cc(N3C(=O)OC[C@H]3C(F)F)nc1-2)C(N)=O	EFM-19	ATP luminescence	5 days	EC50	0.0312 µM
Cc1cc(C)n(Cn2ccnc2)n1	SH-SY5Y	MTT	24 h	IC50	50.3 µM
CN(C)CCNC(=O)c1cccn2c(=O)c3cc4ccccc4cc3nc12	PLC-PRF-5	imaging	72 h	IC50	16.2 µM
COc1ccc(C[C@H](N)C(=O)N[C@H]2[C@@H](O)[C@H](n3cnc4c(N(C)C)ncnc43)O[C@@H]2CO)cc1	J774.1	resazurin	72 h	IC50	1.36 µM
Cc1nc(NC(=O)N2CCC[C@H]2C(N)=O)sc1-c1ccnc(C(C)(C)C(F)(F)F)c1	EFM-19	ATP luminescence	5 days	EC50	0.38 µM
